# Results: ChEMBL document CHEMBL5107959, “Structure-activity relationships of valine, tert-leucine, and phenylalanine amino acid-derived synthetic cannabinoid receptor agonists related to ADB-BUTINACA, APP-BUTINACA, and ADB-P7AICA” (RSC Med Chem, 2022)
# Tests used:
# Cannabinoid receptor 2 [1] = biological target: T1, Cannabinoid receptor 2 (Homo sapiens, UniProt P34972); experiment: Agonist activity at human CB2 receptor expressed in mouse AtT20 cells incubated for 60 mins by FLIPR membrane potential assay; type: functional, cell-based
# Cannabinoid receptor 1 [2] = biological target: T2, Cannabinoid receptor 1 (Homo sapiens, UniProt P21554); experiment: Displacement of [3H]-CP55940 from human CB1 receptor expressed in human HEK293-EBNA cells incubated for 60 mins by radioligand competitive binding assay based liquid scintillation counter; type: cell-based
# Cannabinoid receptor 2 [3] = biological target: T1, Cannabinoid receptor 2; experiment: Agonist activity at human CB2 receptor expressed in mouse AtT20 cells assessed as maximal agonist effect by measuring fluorescence at 10 uM incubated for 60 mins by FLIPR membrane potential assay relative to CP55940; type: functional, cell-based; details: filed as agonist
# Outline: (§1)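 AtT20 FlpIn cells stably expressing human CB1 or CB2, plated overnight in L-15 with 1% FBS. Loaded 60 min at 37 °C with FLIPR blue membrane potential dye, pH 7.4 buffer. Fluorescence (ex 530/em 565 nm) read every 2 s; 2 min baseline, then drug added. Change in fluorescence versus baseline minus vehicle (DMSO 0.1%/BSA 0.01% final), normalised to 1 μM CP55,940. Response taken at 10 μM where <50% change.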
# Cannabinoid receptor 1 [4] = biological target: T2, Cannabinoid receptor 1; experiment: Agonist activity at human CB1 receptor expressed in mouse AtT20 cells assessed as maximal agonist effect by measuring fluorescence at 10 uM incubated for 60 mins by FLIPR membrane potential assay relative to CP55940; type: functional, cell-based; outline: as §1
# Cannabinoid receptor 1 [5] = biological target: T2, Cannabinoid receptor 1; experiment: Agonist activity at CB1 receptor (unknown origin) expressed in human HEK293T cells co-expressing beta-arrestin2 assessed as beta-arrestin2 recruitment using furimazine as substrate by Nano-Glo live cell reagent assay; type: functional, cell-based
# Outline: (§2)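 βarr2 recruitment by NanoBiT split-luciferase complementation in HEK293T stably expressing CB1-βarr2 or CB2-βarr2. Nano-Glo Live Cell reagent (furimazine) equilibrated 10 min before compound, then luminescence monitored continuously 2 h. Stocks in methanol, diluted in MeOH/Opti-MEM. EC50 from four-parameter logistic fit. Duplicates in ≥3 independent experiments.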
# Cannabinoid receptor 2 [6] = biological target: T1, Cannabinoid receptor 2; experiment: Agonist activity at CB2 receptor (unknown origin) expressed in human HEK293T cells co-expressing beta-arrestin2 assessed as beta-arrestin2 recruitment by measuring maximal luminescence using furimazine as substrate at 100 uM by Nano-Glo live cell reagent assay relative to CP55940; type: functional, cell-based; details: filed as agonist
# Outline: (§3)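 βarr2 recruitment by NanoBiT split-luciferase complementation in HEK293T stably expressing CB1-βarr2 or CB2-βarr2. Cells seeded on poly-D-lysine overnight, washed into Opti-MEM. Nano-Glo Live Cell reagent (furimazine) equilibrated 10 min, then compound added and luminescence followed 2 h. […] Value read at highest tested concentration, 100 μM. Duplicates, ≥3 independent experiments.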
# Cannabinoid receptor 2 [7] = biological target: T1, Cannabinoid receptor 2; experiment: Agonist activity at CB2 receptor (unknown origin) expressed in human HEK293T cells co-expressing beta-arrestin2 assessed as beta-arrestin2 recruitment using furimazine as substrate by Nano-Glo live cell reagent assay; type: functional, cell-based; outline: as §2
# Cannabinoid receptor 2 [8] = biological target: T1, Cannabinoid receptor 2; experiment: Displacement of [3H]-CP55940 from N-terminal 3HA-tagged human CB2 receptor expressed in human HEK293-EBNA cells incubated for 60 mins by radioligand competitive binding assay based liquid scintillation counter; type: cell-based
# Cannabinoid receptor 1 [9] = biological target: T2, Cannabinoid receptor 1; experiment: Agonist activity at human CB1 receptor expressed in mouse AtT20 cells incubated for 60 mins by FLIPR membrane potential assay; type: functional, cell-based
# Cannabinoid receptor 1 [10] = biological target: T2, Cannabinoid receptor 1; experiment: Agonist activity at CB1 receptor (unknown origin) expressed in human HEK293T cells co-expressing beta-arrestin2 assessed as beta-arrestin2 recruitment by measuring maximal luminescence using furimazine as substrate at 100 uM by Nano-Glo live cell reagent assay relative to CP55940; type: functional, cell-based; outline: as §3
# [11] = Toxicity in C57BL/6J mouse assessed as reduction in body temperature at 10 mg/kg,ip measured after 2.5 hrs by radio-biotelemetry analysis; type: organism-based; details: in vivo
# Outline: (§4)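 Male C57BL/6J mice (four per cohort) fitted with intraperitoneal biotelemetry transmitters, 10 days' recovery. Compound in EtOH/polysorbate 80/saline (5:5:90) given i.p. at 10 μL/g after baseline vehicle injection; escalating doses 0.03 to 10 mg/kg, one every three days.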
# [12] = Toxicity in C57BL/6J mouse assessed as reduction in body temperature at 0.1 mg/kg,ip measured after 2.5 hrs by radio-biotelemetry analysis; type: organism-based; details: in vivo; outline: as §4
# Cannabinoid receptor 1 [13] = biological target: T2, Cannabinoid receptor 1; experiment: Agonist activity at human CB1 receptor expressed in mouse AtT20 cells at 10 uM incubated for 60 mins by FLIPR membrane potential assay; type: functional, cell-based; outline: as §1
# [14] = Toxicity in C57BL/6J mouse assessed as reduction in body temperature upto 10 mg/kg,ip measured after 2.5 hrs by radio-biotelemetry analysis; type: organism-based; details: in vivo; outline: as §4
# T2 sequence (P21554 whole entry): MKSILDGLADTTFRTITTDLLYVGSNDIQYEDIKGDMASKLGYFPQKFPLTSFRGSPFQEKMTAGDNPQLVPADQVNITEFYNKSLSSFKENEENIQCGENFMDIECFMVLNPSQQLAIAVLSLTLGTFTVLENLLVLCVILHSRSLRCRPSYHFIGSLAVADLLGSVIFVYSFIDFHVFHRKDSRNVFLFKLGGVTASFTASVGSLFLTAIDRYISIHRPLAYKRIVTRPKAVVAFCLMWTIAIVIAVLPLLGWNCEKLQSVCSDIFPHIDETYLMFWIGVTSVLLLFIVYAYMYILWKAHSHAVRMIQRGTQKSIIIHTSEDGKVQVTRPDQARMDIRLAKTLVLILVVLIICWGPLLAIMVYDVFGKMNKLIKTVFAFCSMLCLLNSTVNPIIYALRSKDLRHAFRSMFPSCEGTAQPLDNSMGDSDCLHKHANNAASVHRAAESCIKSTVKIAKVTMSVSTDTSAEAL
# T1 sequence (P34972 whole entry): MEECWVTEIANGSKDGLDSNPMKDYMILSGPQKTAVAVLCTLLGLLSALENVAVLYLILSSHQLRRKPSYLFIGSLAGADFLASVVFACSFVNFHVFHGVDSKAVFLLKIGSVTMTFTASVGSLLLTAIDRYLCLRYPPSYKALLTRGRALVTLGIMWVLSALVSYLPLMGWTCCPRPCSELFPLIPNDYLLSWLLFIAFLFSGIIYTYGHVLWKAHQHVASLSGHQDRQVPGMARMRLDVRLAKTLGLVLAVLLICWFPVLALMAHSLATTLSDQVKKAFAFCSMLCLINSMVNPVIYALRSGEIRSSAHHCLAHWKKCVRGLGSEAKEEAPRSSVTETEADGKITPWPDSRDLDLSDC
Structure (SMILES),EC50 (Cannabinoid receptor 2 [1]) [nM],Ki (Cannabinoid receptor 1 [2]) [nM],Emax (Cannabinoid receptor 2 [3]) [%],Emax (Cannabinoid receptor 1 [4]; filed as agonist) [%],EC50 (Cannabinoid receptor 1 [5]; read-out: EC50) [nM],Emax (Cannabinoid receptor 2 [6]) [%],EC50 (Cannabinoid receptor 2 [7]) [nM],Ki (Cannabinoid receptor 2 [8]) [nM],EC50 (Cannabinoid receptor 1 [9]) [nM],Emax (Cannabinoid receptor 1 [10]; filed as agonist) [%],Activity [11],Activity [12],Emax (Cannabinoid receptor 1 [4]) [%],EC50 (Cannabinoid receptor 1 [5]; read-out: pEC50 (converted)) [nM],Emax (Cannabinoid receptor 1 [10]) [%],Activity (Cannabinoid receptor 1 [13]) [%],Activity [14]
CCCCn1cc(C(=O)N[C@H](C(N)=O)C(C)(C)C)c2ccccc21,6,1.34,103,115,139,92,4.44,1.32,6,756,,,,,,,
CCCCCn1cc(C(=O)N[C@H](C(N)=O)C(C)(C)C)c2cccnc21,7.1,3.94,108,,147,102,22.2,20.4,5.8,544,Non-Toxic,,,,,,
CCCCn1cc(C(=O)N[C@@H](Cc2ccccc2)C(N)=O)c2ccccc21,40,307,92,93,15500,76,209,148,5100,50,,,,,,,
CCCCn1nc(C(=O)N[C@H](C(N)=O)C(C)(C)C)c2ccccc21,4.1,0.299,101,113,19,83,1.79,0.912,0.67,728,,Toxic,,,,,
CCCCn1cc(C(=O)N[C@@H](Cc2ccccc2)C(N)=O)c2cccnc21,319,538,79,,> 1050,53,3630,2190,,,,,19,1050,< 5,< 50,
CCCCCn1cc(C(=O)N[C@H](C(N)=O)C(C)C)c2cccnc21,47,49.5,93,112,4150,70,694,251,101,278,,,,,,,
CCCCn1cc(C(=O)N[C@H](C(N)=O)C(C)C)c2cccnc21,202,501,100,104,> 60800,88,4620,891,1490,44,,,,,,,
CCCCn1nc(C(=O)N[C@@H](Cc2ccccc2)C(N)=O)c2ccccc21,6.8,25.1,99,95,1170,71,17,39.8,161,216,,,,,,,Toxic
CCCCCn1cc(C(=O)c2cccc3ccccc23)c2ccccc21,22,2.56,87,116,35.5,58,7.3,9.55,18,310,,,,,,,
CCCCn1nc(C(=O)N[C@H](C(N)=O)C(C)C)c2ccccc21,4.2,1.18,103,114,187,91,13.7,6.46,7.4,622,,,,,,,
CCCCCn1cc(C(=O)N[C@@H](Cc2ccccc2)C(N)=O)c2cccnc21,381,437,78,,> 100000,52,766,794,,,,,30,,6,< 50,
CCCCn1cc(C(=O)N[C@H](C(N)=O)C(C)(C)C)c2cccnc21,21,15.5,103,117,2890,85,120,40.7,88,406,,,,,,,
CCCCn1cc(C(=O)N[C@H](C(N)=O)C(C)C)c2ccccc21,28,12.2,106,107,3300,94,283,77.6,53,390,,,,,,,
